Compound activity deposited in PubChem BioAssay by several laboratories.
The list is not random: actives were taken first. Their share in the collection is about 4.6%.
HDAC3 inh: HDAC3 deacetylase inhibitors, primary screen, biochemical, fluorescence, cell-free homogeneous | Histone deacetylase 3 (Homo sapiens), O15379 | recombinant HDAC3, fluorogenic peptide/trypsin coupled | inhibition, % at 8.3 µM | 320,000 tested, 0.15% active; in the data active means inhibition above about 26%, passing the limit was not always enough; inconclusive means no clear call, values can overlap the other calls
Rtt109 Vps75: inhibitors of C. albicans Rtt109/Vps75 HAT, primary screen, biochemical, ThioGlo CoA-SH fluorescence, plate reader; Histone acetyltransferase RTT109 (Candida albicans (strain SC5314 / ATCC MYA-2876)), …; purified Rtt109/Vps75, 4 h; inhibition, % at 34.9 µM; 330,000 tested, 0.16% active; AID 540336, 2011;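 active means inhibition of at least 50% in every replicate; inconclusive means best replicate reaches 50% inhibition but some replicates fall short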
Target sequence (Q5AAJ8 whole entry, looked up): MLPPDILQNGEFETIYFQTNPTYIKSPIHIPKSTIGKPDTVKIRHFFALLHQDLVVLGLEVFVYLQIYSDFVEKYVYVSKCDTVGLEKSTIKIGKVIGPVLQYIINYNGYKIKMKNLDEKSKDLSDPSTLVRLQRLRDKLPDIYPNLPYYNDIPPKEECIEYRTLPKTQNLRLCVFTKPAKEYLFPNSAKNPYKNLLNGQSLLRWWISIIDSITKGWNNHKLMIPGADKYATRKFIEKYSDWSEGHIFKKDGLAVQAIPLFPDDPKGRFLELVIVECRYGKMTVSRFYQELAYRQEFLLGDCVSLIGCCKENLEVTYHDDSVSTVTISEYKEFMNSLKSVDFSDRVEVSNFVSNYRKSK
ALR H2O2 inh: inhibitors of human ALR sulfhydryl oxidase, primary screen, biochemical, H2O2 detection, HRP-luminol luminescence, single point; FAD-linked sulfhydryl oxidase ALR (Homo sapiens), P55789; purified ALR, DTT oxidation; inhibition, % (concentration not given with the values); 290,000 tested, 3.8% active; AID 485317, 2010;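 active means mean replicate inhibition above about 79%, with every replicate also reaching it, limit read from the data; inconclusive means only one of the two criteria met; inactive means mean below limit and not every replicate reaching it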
Target sequence (P55789 whole entry, looked up): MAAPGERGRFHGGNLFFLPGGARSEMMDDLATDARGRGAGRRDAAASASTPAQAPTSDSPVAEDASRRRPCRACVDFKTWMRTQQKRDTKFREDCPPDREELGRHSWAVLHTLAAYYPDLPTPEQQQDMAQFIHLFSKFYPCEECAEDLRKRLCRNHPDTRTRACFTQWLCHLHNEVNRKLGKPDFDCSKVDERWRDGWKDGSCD
FAS-TE inh: FAS thioesterase domain inhibitors, primary screen, biochemical, fluorescence intensity, uHTS | Fatty acid synthase (Homo sapiens), P49327 | recombinant FAS-TE, OMFH fluorogenic substrate, fluorescence endpoint | inhibition, % at 15 µM | 360,000 tested, 0.67% active;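 active means compounds whose normalised, plate-corrected inhibition of enzyme fluorescence in the single-dose primary screen is 50% or more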;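 further: 0% = DMSO with enzyme and 100% = substrate without enzyme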
M18AAP inhibitor: PfM18AAP inhibitors, malaria aminopeptidase, primary screen, biochemical, QFRET, recombinant enzyme | M18 aspartyl aminopeptidase (Plasmodium falciparum 3D7) | 290,000 tested, 1.2% active | inhibition, % at 7.35 µM | H-Glu-NHMec fluorogenic cleavage;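 active means inhibition above the campaign mean inhibition over all tested compounds plus 3 SD, cut at about 28% in these data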;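 further: 0% = plate median of test compound wells and 100% = 2 mM ZnCl2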
UCH37 DUB inh: inhibitors of human UCH37 deubiquitinase, primary screen, biochemical, Ub-AMC cleavage, fluorescence. Ubiquitin carboxyl-terminal hydrolase isozyme L5 (Homo sapiens), Q9Y5K5. purified proteasome/UCH37. inhibition, % (no concentration beside the values). 330,000 tested, 0.33% active;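 active means mean inhibition over replicate wells above about 20%, limit read from the data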;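 further: 0% = compound-free wells with enzyme and 100% = wells lacking proteasome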
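Signal – fluorescence, ex 355 nm, em 460 nm · System – Proteasome-bound UCH37 · Input – 0.15 nM proteasome as dispensed · Timing – 30 min preincubation with enzyme, 25 min cleavage at room temperature · Read-out basis – percent inhibition of cleavage signal versus uninhibited and no-proteasome wells · Medium – Tris-HCl pH 7.4 with ATP-MgCl2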
* hit, by the source's call; ? = inconclusive; . = not tested or not shown.

SMILES	HDAC3 inh	Rtt109 Vps75	ALR H2O2 inh	FAS-TE inh	M18AAP inhibitor	UCH37 DUB inh
CCn1c2ccccc2c2cc(C=NNC(=O)c3cc(O)cc(O)c3)ccc21	.	.	.	.	.	-194
CN(C)c1ccc(Nc2nc(N)c([N+](=O)[O-])c(N3CCOCC3)n2)cc1	9	29	99*	-4	-9	14
COc1cc(/C=N/O)cc(Cl)c1OC	-5	4	2	-11	3	.
CCC(=O)N1CCc2cc(S(=O)(=O)CCC(=O)Nc3ccc(F)c(F)c3)ccc21	?	8	98*	-3	-4	1
CON=Cc1ccc(N2CCN(C(=O)c3cccc(C(F)(F)F)c3)CC2)c([N+](=O)[O-])c1	.	.	.	.	.	6
C=CCn1c(SCC(=O)N(CC)CC)nc(O)cc1=O	0	-7	-7	-2	-12	2
O=[N+]([O-])c1cccc(C=NN=C2c3ccccc3-c3ccccc32)c1	.	-1	.	28	.	.
c1ccc(-n2cnc3cc(NCc4ccccn4)ccc32)cc1	5	-1	100*	-5	16	3
Oc1ccc(C2=NNC(=NCc3ccc4c(c3)OCO4)SC2)c(O)c1	10	1	95*	-10	9	1
O=C(CSc1ccc2nnc(CCNC(=O)c3ccccc3)n2n1)Nc1ccccc1F	-4	1	-34	-4	3	1
Cc1ccc(C=Nn2c(C3CCCCC3)n[nH]c2=S)cc1	.	.	.	.	.	2
O=C(CSc1nc2ccccc2c(=O)n1-c1ccccc1)N1CCc2ccccc2C1	.	-2	.	22	6	3
O=C(CN1CCN(Cc2ccccc2)CC1)NN=C/C=C/c1ccccc1[N+](=O)[O-]	.	.	.	.	.	8
Cc1[nH]n(-c2ccccc2)c(=S)c1C=Nc1ccc([N+](=O)[O-])cc1	10	29	.	-9	51*	11
COC(=O)c1ccc(C=NNC(=O)CCSc2nc3ccccc3s2)cc1	.	.	.	.	.	5
O=C(NN=Cc1cccnc1)c1ccc(Cl)cc1Cl	.	.	.	.	.	3
Cc1nc(N2CCN(C)CC2)c2cc(-c3ccccc3)sc2n1	12	-1	97*	-3	2	-4
C=CCc1cccc(C=Nn2c(C)nnc2C)c1O	.	.	.	.	.	4
CC(=O)c1ccc(NC(=O)CSc2nc(=O)cc(N)n2-c2ccccc2)cc1	7	-4	99*	0	4	2
Nc1ccc(C23CC4CC(CC(CO)(C4)C2)C3)cc1	-1	3	93*	-5	-1	2
Cc1ccn2c(Nc3ccccc3C)c(-c3cccnc3)nc2c1	3	-7	97*	-1	4	-17
Cc1c(N=C2SCC(=O)N2N=Cc2ccccc2)c(=O)n(-c2ccccc2)n1C	.	.	.	.	.	4
CC(=O)Nc1ccccc1-c1nnc(SCc2ccccc2Cl)[nH]c1=O	-7	.	99*	-8	6	8
COC(=O)/C=C1\N/C(=N\c2nc(C)cc(C)n2)N(c2ccccc2)C1=O	6	.	97*	-9	1	4
O=c1c(C=NN2CCOCC2)c(C(F)(F)F)[nH]n1-c1ccccc1	.	.	.	.	.	2
SMILES	HDAC3 inh	Rtt109 Vps75	ALR H2O2 inh	FAS-TE inh	M18AAP inhibitor	UCH37 DUB inh
CN(C)c1ccc(/C=N/NC(=O)CNC(=O)c2ccncc2)cc1	7	4	98*	-6	9	.
O=C(CN1C(=O)NC2(CCCC2)C1=O)Nc1ccccc1N1CCCC1	0	-5	99*	-8	7	1
c1ccc2c(C3=NNC(=NC4CC4)SC3)c[nH]c2c1	-1	7	99*	-15	32*	10
Nc1nc(SCC(=O)Nc2ccc([N+](=O)[O-])cc2Br)n[nH]1	9	-1	48	-13	-3	.
CCCCNC(=O)c1ccc(CS(=O)(=O)c2ccc(C)cc2)o1	-4	0	79*	-3	-22	7
C#CCSc1nnc(-c2cccc3ccccc23)o1	-1	14	97*	14	3	-12
Nc1ccc2nc(SCc3cccc(F)c3)sc2c1	10	1	99*	13	-4	3
CCOc1ccc(-c2nc(CSc3nncs3)cs2)cc1OC	1	-4	94*	-3	-3	2
CC(=O)Nc1ccc(SCc2csc(C)n2)cc1	0	1	99*	-7	7	0
O=C(O)/C(CC(=O)c1ccc(Cl)cc1)=N/Nc1ccc([N+](=O)[O-])cc1[N+](=O)[O-]	-2	13	98*	43	8	.
O=C(NN=Cc1coc2ccc(Cl)cc2c1=O)c1cc(O)cc(O)c1	.	.	.	.	.	-39
CCSc1nnc(NC(=O)c2cccc(S(=O)(=O)N(C)c3ccccc3)c2)s1	-3	-1	94*	-2	-4	0
COc1cc(C2NC(=O)NC(C)=C2C(=O)OC(C)C)ccc1OC(=O)c1ccco1 (centres undefined)	3	3	-4	-2	0	4
Cc1cc(N/N=C/c2ccc(O)cc2)c2cccc(C)c2n1	3	4	100*	-3	15	.
COc1ccc(S(=O)(=O)Nc2c(C(=O)O)[nH]c3ccccc23)cc1OC	-1	-6	10	-12	-3	-6
CCN(c1ccc(C(=O)CSc2nnc(C3CC3)n2C2CC2)cc1)S(C)(=O)=O	2	-4	96*	-8	.	3
COc1ccc(NC(=O)c2cccc(N3C(=O)NC4CC3(C)Oc3ccccc34)c2)cc1 (centres undefined)	6	10	-7	-5	2	4
C[C@H]1NC(=O)[C@@]2(C)[C@H](c3ccccc3)[C@H]3COc4ccccc4[C@@H]3N2C1=O	-1	-4	-3	-14	.	-1
Cn1nnnc1Sc1ncnc2scc(-c3ccc[nH]3)c12	3	8	94*	4	.	1
COc1ccc(-c2cn(Cc3ccc(C(N)=O)cc3)c(-c3ccncc3)n2)cc1	11	6	98*	-8	.	-1
O=C(O)c1ccc(NS(=O)(=O)c2cccc(C(=O)Nc3ccc(Br)cc3)c2)cc1	1	0	-5	0	-3	3
